Columns and labels:
[1] = biological target: T1, Toll-like receptor 9 (Homo sapiens) (UniProt Q9NR96); assay: Induction of TLR9-mediated immune stimulation in human PBMC assessed as IL2R production at 10 ug/ml after 24 hrs by luminex multiplex assay (RVb = 0.02 +/- 0.01 ng/ml)
T1 sequence (whole entry): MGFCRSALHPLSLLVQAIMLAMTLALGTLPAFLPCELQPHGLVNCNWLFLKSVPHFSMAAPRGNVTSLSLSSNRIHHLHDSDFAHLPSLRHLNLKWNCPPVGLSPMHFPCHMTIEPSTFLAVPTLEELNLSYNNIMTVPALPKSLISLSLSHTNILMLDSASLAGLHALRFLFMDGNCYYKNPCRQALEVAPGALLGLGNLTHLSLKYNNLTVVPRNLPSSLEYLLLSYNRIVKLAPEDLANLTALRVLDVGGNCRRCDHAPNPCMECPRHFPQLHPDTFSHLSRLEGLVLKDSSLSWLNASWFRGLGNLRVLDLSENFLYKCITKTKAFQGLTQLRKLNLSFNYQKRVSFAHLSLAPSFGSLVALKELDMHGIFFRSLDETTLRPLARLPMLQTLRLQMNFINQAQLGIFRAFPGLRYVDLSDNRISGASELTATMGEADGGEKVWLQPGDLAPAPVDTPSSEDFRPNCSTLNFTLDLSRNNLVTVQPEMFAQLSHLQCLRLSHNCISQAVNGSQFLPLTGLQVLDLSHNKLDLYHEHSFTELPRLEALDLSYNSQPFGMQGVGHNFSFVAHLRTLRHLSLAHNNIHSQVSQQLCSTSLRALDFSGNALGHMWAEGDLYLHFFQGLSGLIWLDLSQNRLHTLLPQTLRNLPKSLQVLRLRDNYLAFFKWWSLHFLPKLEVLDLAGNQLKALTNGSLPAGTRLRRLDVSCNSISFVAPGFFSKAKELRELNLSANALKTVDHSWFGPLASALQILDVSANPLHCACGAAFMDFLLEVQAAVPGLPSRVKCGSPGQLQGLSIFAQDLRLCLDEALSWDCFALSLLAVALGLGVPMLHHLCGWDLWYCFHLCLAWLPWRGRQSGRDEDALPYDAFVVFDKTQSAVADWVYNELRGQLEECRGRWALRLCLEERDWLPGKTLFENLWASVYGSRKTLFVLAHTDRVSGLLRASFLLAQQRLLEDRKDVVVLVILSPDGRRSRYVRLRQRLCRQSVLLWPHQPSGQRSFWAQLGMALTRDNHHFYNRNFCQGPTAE

[2] = biological target: T1, Toll-like receptor 9 (Homo sapiens); assay: Induction of TLR9-mediated immune stimulation in human PBMC assessed as RANTES production at 2 ug/ml after 24 hrs by luminex multiplex assay (RVb = 0.05 +/- 0.04 ng/ml)
[3] = biological target: T1, Toll-like receptor 9 (Homo sapiens); assay: Induction of TLR9-mediated immune stimulation in human PBMC assessed as IL1Ralpha production at 10 ug/ml after 24 hrs by luminex multiplex assay (RVb = 0.12 +/- 0.03 ng/ml)
[4] = biological target: T1, Toll-like receptor 9 (Homo sapiens); assay: Induction of TLR9-mediated immune stimulation in human PBMC assessed as IL1Ralpha production at 2 ug/ml after 24 hrs by luminex multiplex assay (RVb = 0.12 +/- 0.03 ng/ml)
[5] = biological target: T2, Toll-like receptor 9 (Mus musculus) (UniProt Q9EQU3); assay: Activation of mouse TLR9 expressed in HEK293 cells assessed as induction of NF-kappaB activity after 18 hrs by SEAP assay; assay type: cell-based
T2 sequence (whole entry): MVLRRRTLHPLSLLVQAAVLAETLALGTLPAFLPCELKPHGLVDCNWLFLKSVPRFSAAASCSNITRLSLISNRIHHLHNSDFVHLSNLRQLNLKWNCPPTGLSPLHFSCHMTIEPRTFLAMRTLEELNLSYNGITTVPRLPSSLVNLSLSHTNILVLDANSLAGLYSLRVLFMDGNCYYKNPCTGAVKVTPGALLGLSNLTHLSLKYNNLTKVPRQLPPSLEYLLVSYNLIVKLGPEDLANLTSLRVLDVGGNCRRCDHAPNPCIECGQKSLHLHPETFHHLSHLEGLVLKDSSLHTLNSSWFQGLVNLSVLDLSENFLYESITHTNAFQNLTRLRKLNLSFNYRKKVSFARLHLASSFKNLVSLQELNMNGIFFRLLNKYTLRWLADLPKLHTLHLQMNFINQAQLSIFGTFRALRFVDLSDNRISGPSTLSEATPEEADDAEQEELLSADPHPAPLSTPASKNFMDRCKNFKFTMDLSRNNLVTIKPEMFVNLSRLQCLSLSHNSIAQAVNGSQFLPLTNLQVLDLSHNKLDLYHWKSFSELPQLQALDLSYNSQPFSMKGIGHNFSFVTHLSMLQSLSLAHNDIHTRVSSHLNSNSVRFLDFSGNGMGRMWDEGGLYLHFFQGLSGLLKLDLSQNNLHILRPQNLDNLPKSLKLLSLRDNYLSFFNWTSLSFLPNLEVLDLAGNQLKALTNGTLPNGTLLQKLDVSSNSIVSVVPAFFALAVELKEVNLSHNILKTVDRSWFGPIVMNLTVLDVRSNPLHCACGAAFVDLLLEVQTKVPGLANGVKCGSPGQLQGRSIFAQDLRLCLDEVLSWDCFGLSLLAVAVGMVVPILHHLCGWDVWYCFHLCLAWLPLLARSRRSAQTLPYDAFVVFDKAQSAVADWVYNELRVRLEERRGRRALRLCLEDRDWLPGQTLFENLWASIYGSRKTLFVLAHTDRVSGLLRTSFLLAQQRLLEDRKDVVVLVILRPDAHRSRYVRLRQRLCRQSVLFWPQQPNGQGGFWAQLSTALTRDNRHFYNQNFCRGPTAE
How it was run: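 HEK293 cells stably expressing mouse TLR9 were grown in DMEM with 10% heat-inactivated FBS. At 80% confluence they were transiently transfected with a SEAP reporter plasmid (100 ng/well, lipofectamine) for 6 h. Medium was then replaced and agonists were added for 18 h. Supernatant SEAP was read with QuantiBlue substrate at 620-645 nm. Results are expressed as fold NF-κB activity over PBS control.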

[6] = biological target: T1, Toll-like receptor 9 (Homo sapiens); assay: Induction of TLR9-mediated immune stimulation in human PBMC assessed as MIP1beta production at 2 ug/ml after 24 hrs by luminex multiplex assay (RVb = 0.03 +/- 0.02 ng/ml)
[7] = biological target: T1, Toll-like receptor 9 (Homo sapiens); assay: Induction of TLR9-mediated immune stimulation in human PBMC assessed as MCP1 production at 2 ug/ml after 24 hrs by luminex multiplex assay (RVb = 0.08 +/- 0.02 ng/ml)
[8] = biological target: T1, Toll-like receptor 9 (Homo sapiens); assay: Induction of TLR9-mediated immune stimulation in human PBMC assessed as IL2R production at 2 ug/ml after 24 hrs by luminex multiplex assay (RVb = 0.02 +/- 0.01 ng/ml)
[9] = biological target: T1, Toll-like receptor 9 (Homo sapiens); assay: Induction of TLR9-mediated immune stimulation in human PBMC assessed as IL12 production at 2 ug/ml after 24 hrs by luminex multiplex assay (RVb = 0.00 ng/ml)
[10] = biological target: T1, Toll-like receptor 9 (Homo sapiens); assay: Induction of TLR9-mediated immune stimulation in human PBMC assessed as RANTES production at 10 ug/ml after 24 hrs by luminex multiplex assay (RVb = 0.05 +/- 0.04 ng/ml)

SMILES	Activity [1]	Activity [2]	Activity [3]	Activity [4]	Activity [5]	Activity [6]	Activity [7]	Activity [8]	Activity [9]	Activity [10]
Cc1cn([C@H]2C[C@H](OCCOCCOCCOCCOCCOCCOP(=O)(S)O[C@H]3C[C@H](n4cc(C)c(=O)[nH]c4=O)O[C@@H]3COP(=O)(S)O[C@H]3[C@@H](O)[C@H](n4ccc(N)nc4=O)O[C@@H]3COP(=O)(S)O[C@H]3C[C@H](n4cc(C)c(=O)[nH]c4=O)O[C@@H]3COP(=O)(S)O[C@H]3C[C@H](n4cc(C)c(=O)[nH]c4=O)O[C@@H]3COP(=O)(S)O[C@H]3C[C@H](n4ccc5c(=O)[nH]c(N)nc54)O[C@@H]3COP(=O)(S)O[C@H]3[C@@H](O)[C@H](n4ccc(N)nc4=O)O[C@@H]3COP(=O)(S)O[C@H]3C[C@H](n4cc(C)c(=O)[nH]c4=O)O[C@@H]3COP(=O)(S)O[C@H]3[C@@H](O)[C@H](n4cnc5c(=O)[nH]c(N)nc54)O[C@@H]3COP(=O)(S)O[C@H]3C[C@H](n4cc(C)c(=O)[nH]c4=O)O[C@@H]3COP(=O)(S)O[C@H]3[C@@H](O)[C@H](n4ccc(N)nc4=O)O[C@@H]3COP(=O)(S)O[C@H]3C[C@H](n4cc(C)c(=O)[nH]c4=O)O[C@@H]3CO)[C@@H](COP(=O)(S)O[C@H]3[C@@H](O)[C@H](n4ccc(N)nc4=O)O[C@@H]3COP(=O)(S)O[C@H]3C[C@H](n4cc(C)c(=O)[nH]c4=O)O[C@@H]3COP(=O)(S)O[C@H]3C[C@H](n4cc(C)c(=O)[nH]c4=O)O[C@@H]3COP(=O)(S)O[C@H]3C[C@H](n4ccc5c(=O)[nH]c(N)nc54)O[C@@H]3COP(=O)(S)O[C@H]3[C@@H](O)[C@H](n4ccc(N)nc4=O)O[C@@H]3COP(=O)(S)O[C@H]3C[C@H](n4cc(C)c(=O)[nH]c4=O)O[C@@H]3COP(=O)(S)O[C@H]3[C@@H](O)[C@H](n4cnc5c(=O)[nH]c(N)nc54)O[C@@H]3COP(=O)(S)O[C@H]3C[C@H](n4cc(C)c(=O)[nH]c4=O)O[C@@H]3COP(=O)(S)O[C@H]3[C@@H](O)[C@H](n4ccc(N)nc4=O)O[C@@H]3COP(=O)(S)O[C@H]3C[C@H](n4cc(C)c(=O)[nH]c4=O)O[C@@H]3CO)O2)c(=O)[nH]c1=O (stereo not given in full)	0.21 ng/mL	1.57 ng/mL	83.9 ng/mL	10.7 ng/mL	Dose-dependent effect	0.11 ng/mL	0.25 ng/mL	0.11 ng/mL	0.12 ng/mL	1.32 ng/mL
Cc1cn([C@H]2C[C@H](O[C@@H]3C[C@@H](O)C[C@@H](OP(=O)(S)O[C@H]4C[C@H](n5cc(C)c(=O)[nH]c5=O)O[C@@H]4COP(=O)(S)O[C@H]4[C@@H](O)[C@H](n5ccc(N)nc5=O)O[C@@H]4COP(=O)(S)O[C@H]4C[C@H](n5cc(C)c(=O)[nH]c5=O)O[C@@H]4COP(=O)(S)O[C@H]4C[C@H](n5cc(C)c(=O)[nH]c5=O)O[C@@H]4COP(=O)(S)O[C@H]4C[C@H](n5ccc6c(=O)[nH]c(N)nc65)O[C@@H]4COP(=O)(S)O[C@H]4[C@@H](O)[C@H](n5ccc(N)nc5=O)O[C@@H]4COP(=O)(S)O[C@H]4C[C@H](n5cc(C)c(=O)[nH]c5=O)O[C@@H]4COP(=O)(S)O[C@H]4[C@@H](O)[C@H](n5cnc6c(=O)[nH]c(N)nc65)O[C@@H]4COP(=O)(S)O[C@H]4C[C@H](n5cc(C)c(=O)[nH]c5=O)O[C@@H]4COP(=O)(S)O[C@H]4[C@@H](O)[C@H](n5ccc(N)nc5=O)O[C@@H]4COP(=O)(S)O[C@H]4C[C@H](n5cc(C)c(=O)[nH]c5=O)O[C@@H]4CO)C3)[C@@H](COP(=O)(S)O[C@H]3[C@@H](O)[C@H](n4ccc(N)nc4=O)O[C@@H]3COP(=O)(S)O[C@H]3C[C@H](n4cc(C)c(=O)[nH]c4=O)O[C@@H]3COP(=O)(S)O[C@H]3C[C@H](n4cc(C)c(=O)[nH]c4=O)O[C@@H]3COP(=O)(S)O[C@H]3C[C@H](n4ccc5c(=O)[nH]c(N)nc54)O[C@@H]3COP(=O)(S)O[C@H]3[C@@H](O)[C@H](n4ccc(N)nc4=O)O[C@@H]3COP(=O)(S)O[C@H]3C[C@H](n4cc(C)c(=O)[nH]c4=O)O[C@@H]3COP(=O)(S)O[C@H]3[C@@H](O)[C@H](n4cnc5c(=O)[nH]c(N)nc54)O[C@@H]3COP(=O)(S)O[C@H]3C[C@H](n4cc(C)c(=O)[nH]c4=O)O[C@@H]3COP(=O)(S)O[C@H]3[C@@H](O)[C@H](n4ccc(N)nc4=O)O[C@@H]3COP(=O)(S)O[C@H]3C[C@H](n4cc(C)c(=O)[nH]c4=O)O[C@@H]3CO)O2)c(=O)[nH]c1=O (stereo not given in full)	0.29 ng/mL	0.5 ng/mL	109 ng/mL	14.2 ng/mL	Dose-dependent effect	0.12 ng/mL	0.25 ng/mL	0.02 ng/mL	0.12 ng/mL	2.26 ng/mL

— ChEMBL document CHEMBL1157912, “Impact of nature and length of linker incorporated in agonists on toll-like receptor 9-mediated immune responses” (J Med Chem, 2010)
